Experimental findings from ChEMBL document CHEMBL3351507, “11H-Pyrido[3',2':4,5]pyrrolo[3,2-c]cinnoline and pyrido[3',2':4,5]pyrrolo[1,2-c][1,2,3]benzotriazine: two new ring systems with antitumor activity” (2014) are described below.

For assay [1], the system named is LoVo. Description: Cytotoxicity against human LoVo cells assessed as growth inhibition after 72 hrs by MTT assay. The assay is classed as functional. A digest of the protocol:
(§1)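 Cells were grown in medium with 10% heat-inactivated FBS plus penicillin/streptomycin: RPMI-1640 for Jurkat and CEM, DMEM for A-431, HAM's F12 for LoVo. The doxorubicin-resistant LoVo subclone was kept with 0.1 µg/mL doxorubicin. Cells were seeded at 5x10^3 per well and pre-incubated 24 h at 37 °C.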
For orientation: Tetrazolium dyes change colour on reduction, which living cells bring about.

Assay [2] in a line: Cytotoxicity against human LoVo/DX cells assessed as growth inhibition after 72 hrs by MTT assay. The assay is classed as functional. An outline of the steps:
as §1

In assay [3] the test system is LoVo. Description: Resistance index, ratio of GI50 for human LoVo/DX cells to GI50 for human LoVo cells. It is filed as functional. A digest of the protocol:
(§2)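 CEMVbl-100 (vinblastine-selected CEM) was grown in RPMI-1640 with 0.1 µg/mL vinblastine. LoVoDoxo was grown in HAM's F12 with 0.1 µg/mL doxorubicin; parental CEM and LoVo were grown without drug. Media had 10% FBS. 5x10^3 cells were seeded, preincubated 24 h at 37 °C, then exposed 72 h to compound (DMSO <1%). Read-out was MTT; GI50 came from dose-response curves of ≥3 experiments. RI = GI50 resistant / GI50 parental.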

Assay [4] concerns the target T1, DNA topoisomerase 1 (Homo sapiens) (UniProt P11387).
T1 sequence (whole entry): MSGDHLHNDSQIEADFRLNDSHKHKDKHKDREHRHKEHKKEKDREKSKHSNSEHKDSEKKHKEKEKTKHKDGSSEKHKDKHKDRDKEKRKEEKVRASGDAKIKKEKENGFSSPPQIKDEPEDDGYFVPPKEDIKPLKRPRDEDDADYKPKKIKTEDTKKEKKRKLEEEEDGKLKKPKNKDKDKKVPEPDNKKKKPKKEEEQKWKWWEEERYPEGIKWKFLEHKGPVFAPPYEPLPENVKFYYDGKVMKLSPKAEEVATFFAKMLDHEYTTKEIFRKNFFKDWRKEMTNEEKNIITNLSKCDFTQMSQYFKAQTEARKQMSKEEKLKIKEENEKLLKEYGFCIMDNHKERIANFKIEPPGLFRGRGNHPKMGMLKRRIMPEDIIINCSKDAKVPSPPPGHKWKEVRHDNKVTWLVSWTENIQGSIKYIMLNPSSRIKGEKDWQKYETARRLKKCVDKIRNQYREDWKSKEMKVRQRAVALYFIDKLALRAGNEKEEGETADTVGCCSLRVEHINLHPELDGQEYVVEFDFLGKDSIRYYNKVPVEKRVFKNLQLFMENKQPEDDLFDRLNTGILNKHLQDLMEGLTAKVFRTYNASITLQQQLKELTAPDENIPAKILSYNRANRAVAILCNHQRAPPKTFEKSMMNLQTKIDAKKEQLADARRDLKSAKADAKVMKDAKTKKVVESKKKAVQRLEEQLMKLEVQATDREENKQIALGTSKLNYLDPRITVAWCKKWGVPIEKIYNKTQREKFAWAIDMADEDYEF
The experiment in a line: Inhibition of human DNA topoisomerase 1-mediated DNA single strand cleavage at 5 to 100 uM after 30 mins by agarose gel electrophoresis relative to untreated control. A digest of the protocol: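 Reactions were set up as for relaxation: human topoisomerase I, 0.250 µg pBR322, compound 5-100 µM, 37 °C for 30 min, stopped with SDS/proteinase K. Samples were run on 0.8% agarose containing 0.5 µg/mL ethidium bromide, then destained in water, so that cleaved/nicked DNA could be detected under UV.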

Assay [5] concerns CCRF-CEM. The experiment in a line: Cytotoxicity against human CEM cells assessed as growth inhibition after 72 hrs by MTT assay. The assay is classed as functional. A digest of the protocol:
as §1

Assay [6] has as its system CCRF-CEM. The experiment in a line: Cytotoxicity against human vinblastin-resistant CEM cells assessed as growth inhibition after 72 hrs by MTT assay. The assay is classed as functional. A digest of the protocol:
as §2

Assay [7] deals with CCRF-CEM. Description: Resistance index, ratio of GI50 for human vinblastin-resistant CEM cells to GI50 for human CEM cells. It is filed as functional. A digest of the protocol: as §2

The source made the active and inactive calls. No cut-off for these calls is given here.

For the molecule `COc1cccc2c1C(=O)c1c(O)c3c(c(O)c1C2=O)C[C@@](O)(C(=O)CO)C[C@@H]3O[C@H]1C[C@H](N)[C@H](O)[C@H](C)O1` [DOXORUBICIN], the GI50 – broadly, the concentration giving 50% growth inhibition – is 120 nM in assay [1] and 13.5 µM in assay [2]. The Ratio in assay [3] was 112.5.
`CC[C@@]1(O)C(=O)OCc2c1cc1n(c2=O)Cc2cc3ccccc3nc2-1`: the result in assay [4] was Active.
As to `CC[C@]1(O)C[C@@H]2CN(CCc3c([nH]c4ccccc34)[C@@](C(=O)OC)(c3cc4c(cc3OC)N(C)[C@H]3[C@@](O)(C(=O)OC)[C@H](OC(C)=O)[C@]5(CC)C=CCN6CC[C@]43[C@@H]65)C2)C1` [VINBLASTINE], the GI50 in assay [5] was determined as 4 nM; in assay [6], 210 nM. The Ratio in assay [7] is on record as 525.
